# Laboratory results taken from ChEMBL document CHEMBL4020814, “Synthesis, Binding Mode, and Antihyperglycemic Activity of Potent and Selective (5-Imidazol-2-yl-4-phenylpyrimidin-2-yl)[2-(2-pyridylamino)ethyl]amine Inhibitors of Glycogen Synthase Kinase 3” (J Med Chem, 2017).
# Key:
# [1] = biological target: Angiopoietin-1 receptor (Homo sapiens, UniProt Q02763)
# [2] = biological target: Casein kinase I isoform epsilon (Homo sapiens, UniProt P49674); assay: Inhibition of human CK1epsilon using biotin peptide substrate after 1 hr by scintillation counting method
# Sequence of Casein kinase I isoform epsilon (P49674 whole entry, canonical isoform): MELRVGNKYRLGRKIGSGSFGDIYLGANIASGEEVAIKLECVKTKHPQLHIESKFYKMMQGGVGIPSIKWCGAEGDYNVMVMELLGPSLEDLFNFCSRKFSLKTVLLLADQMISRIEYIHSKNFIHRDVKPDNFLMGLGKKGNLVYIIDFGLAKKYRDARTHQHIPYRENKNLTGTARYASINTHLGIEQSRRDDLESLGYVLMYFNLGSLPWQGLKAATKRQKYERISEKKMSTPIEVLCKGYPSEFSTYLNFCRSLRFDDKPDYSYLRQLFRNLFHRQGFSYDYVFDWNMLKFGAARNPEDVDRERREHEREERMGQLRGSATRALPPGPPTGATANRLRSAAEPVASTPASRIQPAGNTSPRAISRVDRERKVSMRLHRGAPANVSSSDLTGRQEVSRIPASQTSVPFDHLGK
# [3] = Stability in human liver microsomes assessed as half life; format: ADME, microsome
# [4] = test system: Rattus norvegicus; assay: Toxicity in diabetic ZDF rat assessed as increase in beta-catenin mRNA levels in brain administered at 130 mg/kg/day infused over 20 hrs; format: organism-based; conditions: in vivo
# [5] = Oral bioavailability in diabetic ZDF fa/fa rat at 8 mg/kg administered 4.5 and 0.5 hrs prior to oral glucose challenge; format: ADME, organism-based; conditions: in vivo
# [6] = Plasma concentration in diabetic db/db mouse at 30 mg/kg administered at 4.5 and 0.5 hrs prior to oral glucose challenge measured 20 mins post second dose; conditions: plasma
# [7] = Half life in diabetic ZDF fa/fa rat at 8 mg/kg administered 4.5 and 0.5 hrs prior to oral glucose challenge; format: ADME, organism-based; conditions: in vivo
# [8] = test system: Mus musculus; assay: Effect on insulin level in diabetic ob/ob mouse administered at 30 mg/kg, po measured post glucose challenge; format: ADME, organism-based; conditions: in vivo
# Outline: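 ob/ob mice aged 9–10 weeks, 6–8 per group, given an oral glucose tolerance test with oral dosing at −4.5 and −0.5 h (vehicle captisol). Plasma glucose and insulin were measured after the glucose challenge. Values are mean ± SEM.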
# [9] = test system: Mus musculus; assay: Effect on urine glucose levels in diabetic db/db mouse administered orally at 4.5 and 0.5 hrs prior to oral glucose challenge; format: ADME; conditions: in vivo
# [10] = test system: Rattus norvegicus; assay: Effect on plasma glucose levels in lean ZDF fa/fa rat administered at 30 mg/kg dosed at 4.5 and 0.5 hrs prior to oral glucose challenge by oral glucose tolerance test; format: ADME, organism-based; conditions: in vivo
# [11] = test system: Rattus norvegicus; assay: Reduction in plasma insulin level in diabetic ZDF fa/fa rat at 30 mg/kg, po administered as single dose measured after 60 mins; format: ADME, organism-based; conditions: in vivo, 1 h
# Outline: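 Twelve-week-old male ZDF (fa/fa) rats with fasted basal glucose of 500–550 mg/dL, food removed 3–4 h before dosing. A single oral dose was given with vehicle 15% captisol. Plasma glucose and insulin were measured from serial tail-snip bleeds, n = 8/group, mean ± SEM.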
# [12] = Half life in po dosed diabetic ZDF rat; format: ADME, organism-based; conditions: in vivo
# [13] = Oral bioavailability in diabetic ZDF rat; format: ADME, organism-based; conditions: in vivo
# [14] = Cmax in po dosed diabetic ZDF rat; format: ADME, organism-based; design: route oral; conditions: in vivo
# [15] = AUC in po dosed diabetic ZDF rat; format: ADME, organism-based; conditions: in vivo
# [16] = Clearance in iv dosed diabetic ZDF rat; format: ADME, organism-based; conditions: in vivo
# Outline: (§1)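 ZDF (fa/fa) rats dosed intravenously; clearance and steady-state volume of distribution derived from plasma concentration–time data.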
# [17] = Volume of distribution at steady state in iv dosed diabetic ZDF rat; format: ADME, organism-based; conditions: in vivo, read-out: Vdss
# Outline: as §1
# [18] = test system: Rattus norvegicus; assay: Effect on plasma insulin level in diabetic ZDF fa/fa rat assessed as plasma insulin levels at 5 mg/kg, iv prime dose with continuous infusion at 64 ug/kg/min for 4 days (reference value: 3.9 +/- 0.6 ng/ml); format: ADME, organism-based; conditions: in vivo, 96 h
# [19] = test system: Rattus norvegicus; assay: Toxicity in diabetic ZDF rat assessed as increase in beta-catenin mRNA levels in liver administered at 130 mg/kg/day infused over 20 hrs; format: organism-based; conditions: in vivo
# [20] = test system: Rattus norvegicus; assay: Toxicity in diabetic ZDF rat assessed as increase in beta-catenin mRNA levels in lungs administered at 130 mg/kg/day infused over 20 hrs; format: organism-based; conditions: in vivo
# [21] = test system: Rattus norvegicus; assay: Toxicity in diabetic ZDF rat assessed as increase in beta-catenin mRNA levels in colon administered at 130 mg/kg/day infused over 20 hrs; format: organism-based; conditions: in vivo
# [22] = test system: Rattus norvegicus; assay: Toxicity in diabetic ZDF rat assessed as increase in beta-catenin mRNA levels in adipose tissue administered at 130 mg/kg/day infused over 20 hrs; format: organism-based; conditions: in vivo
# [23] = test system: Rattus norvegicus; assay: Toxicity in diabetic ZDF rat assessed as increase in cyclin D1 mRNA levels in brain administered at 130 mg/kg/day infused over 20 hrs; format: organism-based; conditions: in vivo
# [24] = test system: Rattus norvegicus; assay: Toxicity in diabetic ZDF rat assessed as increase in cyclin D1 mRNA levels in liver administered at 130 mg/kg/day infused over 20 hrs; format: organism-based; conditions: in vivo
# [25] = test system: Rattus norvegicus; assay: Toxicity in diabetic ZDF rat assessed as increase in cyclin D1 mRNA levels in lung administered at 130 mg/kg/day infused over 20 hrs; format: organism-based; conditions: in vivo
# [26] = test system: Rattus norvegicus; assay: Toxicity in diabetic ZDF rat assessed as increase in cyclin D1 mRNA levels in colon administered at 130 mg/kg/day infused over 20 hrs; format: organism-based; conditions: in vivo
# [27] = test system: Rattus norvegicus; assay: Toxicity in diabetic ZDF rat assessed as increase in cyclin D1 mRNA levels in adipose tissue administered at 130 mg/kg/day infused over 20 hrs; format: organism-based; conditions: in vivo
# [28] = test system: Mus musculus; assay: Effect on insulin level in diabetic db/db mouse at 30 mg/kg administered at 4.5 and 0.5 hrs prior to oral glucose challenge; format: ADME, organism-based; conditions: in vivo
# Outline: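 db/db mice, 6–8 per group, fasted ~6 h (food removed 3 h before prebleed), dosed orally at −4.5 and −0.5 h relative to oral glucose (vehicle 10% captisol). Tail-snip blood glucose was read by glucometer or analyzer; plasma insulin was measured by ELISA.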
# [29] = organism: Mus musculus; assay: Effect on insulin levels in streptozotocin-treated mouse fed with high fat diet; format: ADME; conditions: in vivo
# Outline: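 Mice on a high-fat diet with intermittent streptozotocin were dosed orally at −4.5 and −0.5 h before oral glucose challenge. Post-challenge glucose AUC and insulin were measured.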
# [30] = test system: Rattus norvegicus; assay: Effect on plasma insulin level in obese ZDF fa/fa rat at 30 mg/kg dosed at 4.5 and 0.5 hrs prior to oral glucose challenge measured at -250 mins (reference value: 7.2 +/- 0.6 ng/ml); format: ADME, organism-based; conditions: in vivo
# [31] = test system: Rattus norvegicus; assay: Effect on plasma insulin level in obese ZDF fa/fa rat at 30 mg/kg dosed at 4.5 and 0.5 hrs prior to oral glucose challenge measured at -45 mins (reference value: 6.9 +/- 0.3 ng/ml); format: ADME, organism-based; conditions: in vivo
# [32] = test system: Rattus norvegicus; assay: Effect on plasma insulin level in obese ZDF fa/fa rat at 30 mg/kg dosed at 4.5 and 0.5 hrs prior to oral glucose challenge measured at 25 mins (reference value: 8.5 +/- 0.7 ng/ml); format: ADME, organism-based; conditions: in vivo
# [33] = test system: Rattus norvegicus; assay: Effect on plasma insulin level in obese ZDF fa/fa rat at 30 mg/kg dosed at 4.5 and 0.5 hrs prior to oral glucose challenge measured at 60 mins (reference value: 7.8 +/- 0.8 ng/ml); format: ADME, organism-based; conditions: in vivo
# [34] = test system: Rattus norvegicus; assay: Effect on plasma insulin level in lean ZDF fa/fa rat at 30 mg/kg dosed at 4.5 and 0.5 hrs prior to oral glucose challenge measured at -250 mins (reference value: 0.2 +/- 0.1 ng/ml); format: ADME, organism-based; conditions: in vivo
# [35] = test system: Rattus norvegicus; assay: Effect on plasma insulin level in lean ZDF fa/fa rat at 30 mg/kg dosed at 4.5 and 0.5 hrs prior to oral glucose challenge measured at -45 mins (reference value: 0.2 +/- 0.1 ng/ml); format: ADME, organism-based; conditions: in vivo
# [36] = test system: Rattus norvegicus; assay: Effect on plasma insulin level in lean ZDF fa/fa rat at 30 mg/kg dosed at 4.5 and 0.5 hrs prior to oral glucose challenge measured at 25 mins (reference value: 0.4 +/- 0.1 ng/ml); format: ADME, organism-based; conditions: in vivo
# [37] = test system: Rattus norvegicus; assay: Effect on plasma insulin level in lean ZDF fa/fa rat at 30 mg/kg dosed at 4.5 and 0.5 hrs prior to oral glucose challenge measured at 60 mins (reference value: 0.3 +/- 0.1 ng/ml); format: ADME, organism-based; conditions: in vivo, 1 h
# Sequence of Angiopoietin-1 receptor (Q02763 whole entry, canonical isoform): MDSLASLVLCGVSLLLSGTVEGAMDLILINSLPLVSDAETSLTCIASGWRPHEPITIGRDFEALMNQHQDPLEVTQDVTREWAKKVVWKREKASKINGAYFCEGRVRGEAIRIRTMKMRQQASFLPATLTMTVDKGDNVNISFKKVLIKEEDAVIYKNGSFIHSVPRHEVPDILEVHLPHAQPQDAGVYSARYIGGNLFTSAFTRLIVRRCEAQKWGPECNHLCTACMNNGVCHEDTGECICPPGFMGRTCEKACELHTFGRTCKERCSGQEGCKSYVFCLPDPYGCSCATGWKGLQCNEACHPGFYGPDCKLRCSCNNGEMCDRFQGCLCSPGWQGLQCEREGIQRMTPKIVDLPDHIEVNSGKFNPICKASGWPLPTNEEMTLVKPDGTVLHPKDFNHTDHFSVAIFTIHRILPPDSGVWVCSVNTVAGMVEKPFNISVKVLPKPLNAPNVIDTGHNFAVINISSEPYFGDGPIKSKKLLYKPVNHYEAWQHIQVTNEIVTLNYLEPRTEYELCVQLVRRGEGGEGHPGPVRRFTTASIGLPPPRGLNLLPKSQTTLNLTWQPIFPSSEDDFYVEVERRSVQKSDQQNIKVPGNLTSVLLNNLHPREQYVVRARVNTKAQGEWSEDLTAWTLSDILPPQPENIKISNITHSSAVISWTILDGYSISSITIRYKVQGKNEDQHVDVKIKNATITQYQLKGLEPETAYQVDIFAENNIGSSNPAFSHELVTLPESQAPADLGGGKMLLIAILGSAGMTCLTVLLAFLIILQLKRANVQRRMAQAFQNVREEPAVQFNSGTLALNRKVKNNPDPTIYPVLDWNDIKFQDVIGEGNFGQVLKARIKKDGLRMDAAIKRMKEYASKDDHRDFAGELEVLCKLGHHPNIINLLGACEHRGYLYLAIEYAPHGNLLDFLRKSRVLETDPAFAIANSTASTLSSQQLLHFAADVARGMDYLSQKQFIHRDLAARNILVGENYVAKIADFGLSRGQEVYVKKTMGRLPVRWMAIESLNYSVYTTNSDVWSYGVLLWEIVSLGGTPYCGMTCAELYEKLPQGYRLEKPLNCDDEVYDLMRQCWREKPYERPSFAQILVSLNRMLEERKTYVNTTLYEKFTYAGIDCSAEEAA
smiles,measurement,setting,value
Cc1c[nH]c(-c2cnc(NCCNc3ccc(C#N)cn3)nc2-c2ccc(Cl)cc2Cl)n1 [LADUVIGLUSIB],IC50,[1],> 5 µM
same,IC50,[2],> 5 µM
same,half-life,[3],1.82 h
same,Activity,[4],Non-Toxic
same,bioavailability,[5],36%
same,concentration at 20 min,[6],15000 ng/mL
same,half-life,[7],1.53 h
same,Activity,[8],Toxic
same,Activity,[9],Non-Toxic
same,Activity,[10],Non-Toxic
same,Activity,[11],Toxic
same,half-life,[12],1.53 to 1.63 h
same,bioavailability,[13],36 to 43%
same,Cmax,[14],400 ng/mL
same,AUC,[15],1420 ng·h/mL
same,clearance,[16],43 mL/min/kg
same,Vd,[17],3.6 L/kg
same,Activity,[18],3.1 ng/mL
same,Activity,[19],Non-Toxic
same,Activity,[20],Non-Toxic
same,Activity,[21],Non-Toxic
same,Activity,[22],Non-Toxic
same,Activity,[23],Non-Toxic
same,Activity,[24],Non-Toxic
same,Activity,[25],Non-Toxic
same,Activity,[26],Non-Toxic
same,Activity,[27],Non-Toxic
same,Activity,[28],Non-Toxic
same,Activity,[29],Toxic
same,Activity,[30],6.3 ng/mL
same,Activity,[31],5.3 ng/mL
same,Activity,[32],4.8 ng/mL
same,Activity,[33],5.2 ng/mL
same,Activity,[34],0.3 ng/mL
same,Activity,[35],0.3 ng/mL
same,Activity,[36],0.6 ng/mL
same,Activity,[37],0.4 ng/mL
